Experimental data reported in ChEMBL document CHEMBL3102741, “A novel 2,3-diphenyl-4H-pyrido[1,2-a]pyrimidin-4-one derivative inhibits endothelial cell dysfunction and smooth muscle cell proliferation/activation” (Eur J Med Chem, 2014).
Active and inactive are the calls of the source. No cut-off for these calls is given here.

Legend:
HUVEC [1] = test: Antiinflammatory activity in HUVEC assessed as inhibition of TNF-alpha-induced VCAM1 expression incubated for 1 hr prior to TNF-alpha challenge measured after overnight incubation by enzyme immunoassay method; type: functional, Homo sapiens
Method in brief: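 Confluent HUVECs in 96-well plates were pre-treated 1 h with compound (25 µM), then stimulated with TNF-α 10 ng/mL overnight. Cell-surface VCAM-1 was measured by cell-surface enzyme immunoassay. Three independent experiments, each with n = 8 replicates.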

HUVEC [2] = test: Cytotoxicity against HUVEC assessed as cell viability up to 50 uM after 24 to 72 hrs by WST-1 assay; type: cell-based; settings: human
Method in brief: (§1)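 HUVECs were exposed to compound (10, 25, 50 µM; 0.1% DMSO vehicle) for 24 h or 72 h. WST-1 premix was added for a further 2 h, and formazan absorbance was read at 450 nm as a measure of mitochondrial dehydrogenase activity. Three independent experiments, each with n = 6 replicates.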

HUVEC [3] = test: Cytotoxicity against HUVEC assessed as cell viability at 10 uM after 24 to 72 hrs by WST-1 assay relative to untreated control; type: cell-based; settings: human
Method in brief: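 HUVECs (used up to fifth passage from primary culture) in 96-well plates exposed to compound for 24 h or 72 h, DMSO final ≤0.1% as vehicle; WST-1 premix added for further 2 h, absorbance at 450 nm; viability relative to untreated cells. Morphology also checked by phase-contrast microscopy. Mean of three independent experiments, each n = 6 replicates.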

HUVEC [4] = test: Cytotoxicity against HUVEC assessed as cell viability at 10 to 50 uM after 24 to 72 hrs by WST-1 assay relative to untreated control; type: cell-based; settings: human; method in brief: as §1
HUVEC [5] = test: Cytotoxicity against HUVEC assessed as cell detachment at 10 to 50 uM after 72 hrs by phase-contrast microscopy; type: cell-based; settings: human
Method in brief: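 After 72 h of treatment with compound at concentrations up to 50 µM, HUVEC morphology was examined by phase-contrast microscopy.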

[6] = molecular target: T1, Prostaglandin G/H synthase 2 (Homo sapiens) (UniProt P35354); test: Inhibition of COX2 in HAoSMC assessed as PMA-induced PGE2 production at 1 to 25 uM incubated for 1 hr prior to PMA challenge measured after overnight incubation by competitive enzyme immunoassay
T1 sequence (whole entry): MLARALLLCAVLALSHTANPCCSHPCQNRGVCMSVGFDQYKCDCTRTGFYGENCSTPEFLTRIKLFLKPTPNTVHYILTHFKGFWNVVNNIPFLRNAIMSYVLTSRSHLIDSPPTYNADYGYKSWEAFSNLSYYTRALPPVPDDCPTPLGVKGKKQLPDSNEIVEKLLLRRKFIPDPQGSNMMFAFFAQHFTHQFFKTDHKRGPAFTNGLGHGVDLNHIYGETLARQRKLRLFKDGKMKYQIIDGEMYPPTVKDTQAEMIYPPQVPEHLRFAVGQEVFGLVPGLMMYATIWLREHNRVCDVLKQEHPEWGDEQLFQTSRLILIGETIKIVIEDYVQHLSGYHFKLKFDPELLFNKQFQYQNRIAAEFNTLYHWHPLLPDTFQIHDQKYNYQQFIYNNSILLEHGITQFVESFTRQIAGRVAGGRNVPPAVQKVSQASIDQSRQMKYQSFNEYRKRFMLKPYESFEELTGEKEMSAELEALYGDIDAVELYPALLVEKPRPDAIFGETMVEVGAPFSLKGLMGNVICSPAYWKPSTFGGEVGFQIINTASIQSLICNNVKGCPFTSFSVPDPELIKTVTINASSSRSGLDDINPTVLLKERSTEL
Method in brief: (§2)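 Cells were pre-treated 1 h with compound (1–25 µM), then stimulated overnight with PMA 10 nM (HAoSMCs) or TNF-α 10 ng/mL (HUVECs). Conditioned medium was centrifuged, and PGE2 and PGI2 (as 6-keto-PGF1α) were measured by competitive EIA in pg/mL. Three independent experiments in duplicate.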

Homo sapiens [7] = species on record: Homo sapiens; test: Cytotoxicity against HAoSMC assessed as inhibition of PDGF-BB-induced cell growth incubated for 1 hr prior to PDGF-BB challenge measured after 48 hrs by BrdU incorporation assay; type: functional
Method in brief: (§3)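 Cells at about 70% confluence were serum-starved overnight, pre-treated 1 h with compound (1–25 µM), then grown with or without PDGF-BB (HAoSMCs) or ECGF (HUVECs), each at 20 ng/mL, for 48 h. Cells were BrdU-labelled, fixed and immunostained, and absorbance was read at 450 nm. Three experiments, n = 8 each.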

[8] = molecular target: T1, Prostaglandin G/H synthase 2 (Homo sapiens); test: Inhibition of COX2 in HUVEC assessed as TNF-alpha-induced PGE2 production at 1 to 25 uM incubated for 1 hr prior to TNF-alpha challenge measured after overnight incubation by competitive enzyme immunoassay; method in brief: as §2
[9] = molecular target: T1, Prostaglandin G/H synthase 2 (Homo sapiens); test: Inhibition of COX2 in HUVEC assessed as TNF-alpha-induced PGI2 production at 1 to 25 uM incubated for 1 hr prior to TNF-alpha challenge measured after overnight incubation by competitive enzyme immunoassay; method in brief: as §2
Homo sapiens [10] = species on record: Homo sapiens; test: Inhibition of PDGF-BB-induced COX-2 protein expression in HAoSMC incubated for 1 hr prior to PDGF-BB challenge measured after overnight incubation by EIA assay relative to control; type: functional
Method in brief: (§4)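 Cells were pre-treated 1 h with compound, then stimulated overnight with PMA 10 nM, TNF-α 10 ng/mL (HUVECs) or PDGF-BB 20 ng/mL (HAoSMCs). Monolayers were fixed and permeabilized in cold acetone on ice for 2 min. They were probed with goat anti-COX-2 and then HRP anti-goat IgG, developed with TMB for 30 min, stopped with 0.18 M H2SO4, and read at 450 nm. Three experiments, n = 6 each.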

HUVEC [11] = test: Antiinflammatory activity in HUVEC assessed as reduction in TNF-alpha-induced VCAM1 mRNA expression at 10 to 25 uM incubated for 1 hr prior to TNF-alpha challenge measured after 4 hrs by RT-PCR analysis relative to control; type: functional, cell-based; settings: Homo sapiens
Method in brief: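 HUVECs were pre-treated 1 h with compound, then exposed to TNF-α 10 ng/mL for 4 h. Total RNA was extracted and VCAM-1 with GAPDH amplified by RT-PCR (VCAM-1 30 cycles, 55 °C annealing). Bands were quantified by densitometry and normalized to GAPDH. Mean ± SEM of three determinations.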

HUVEC [12] = test: Effect on PMA-induced COX-2 mRNA expression in HUVEC at 1 to 25 uM incubated for 1 hr prior to PMA challenge measured after overnight incubation by RT-PCR analysis relative to control; type: ADME, cell-based; settings: human
Method in brief: (§5)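 Confluent cells (HAoSMCs at passages 20–30, HUVECs up to fifth passage) were pre-treated 1 h with compound (1, 10, 25 µM) or 0.1% DMSO, then stimulated with PMA 10 nM, PDGF-BB 20 ng/mL or TNF-α 10 ng/mL overnight. Total RNA was extracted and RT-PCR run with GAPDH co-amplified. Bands were quantified by densitometry and normalized to GAPDH. Three determinations.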

[13] = molecular target: Matrix metalloproteinase-9 (Homo sapiens) (UniProt P14780); test: Inhibition of PMA-induced MMP9 activity in HAoSMC at 25 uM after 24 hrs by gelatin zymography relative to control
Method in brief: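 HAoSMCs were treated with PMA 10 nM in serum-free medium, with or without compound (10, 25 µM), for 24 h. Conditioned medium ([…]) was run on 11% SDS-PAGE containing 0.1% gelatin at 125 V and 4 °C. Gels were washed in Triton X-100, incubated 24 h at 37 °C in Tris pH 7.5/CaCl2 buffer, and Coomassie-stained. Lysis bands were quantified by densitometry.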

HUVEC [14] = test: Cytotoxicity against HUVEC assessed as inhibition of ECGF-induced cell growth at 1 to 25 uM incubated for 1 hr prior to ECGF challenge measured after 48 hrs by BrdU incorporation assay relative to control; type: cell-based; settings: human; method in brief: as §3
HUVEC [15] = test: Cytotoxicity against HUVEC at 1 to 25 uM after 48 hrs by BrdU incorporation assay relative to untreated control; settings: human
Homo sapiens [16] = species on record: Homo sapiens; test: Antiinflammatory activity in HAoSMC assessed as inhibition of PMA-induced MMP-9 mRNA expression at 10 to 25 uM incubated for 1 hr prior to PMA challenge measured after overnight incubation by RT-PCR analysis; type: functional; method in brief: as §5
Homo sapiens [17] = species on record: Homo sapiens; test: Inhibition of PDGF-BB-induced COX-2 mRNA expression in HAoSMC at 1 to 25 uM incubated for 1 hr prior to PDGF-BB challenge measured after overnight incubation by RT-PCR analysis relative to control; type: functional; method in brief: as §5
HUVEC [18] = test: Effect on TNF-alpha-induced COX-2 protein expression in HUVEC at 1 to 25 uM incubated for 1 hr prior to TNF-alpha challenge measured after overnight incubation by EIA assay relative to control; type: ADME, cell-based; settings: human; method in brief: as §4
HUVEC [19] = test: Effect on PMA-induced COX-2 protein expression in HUVEC at 1 to 25 uM incubated for 1 hr prior to PMA challenge measured after overnight incubation by EIA assay relative to control; type: ADME, cell-based; settings: human; method in brief: as §4
Homo sapiens [20] = species on record: Homo sapiens; test: Inhibition of PMA-induced COX-2 protein expression in HAoSMC at 1 to 25 uM incubated for 1 hr prior to PMA challenge measured after overnight incubation by EIA assay relative to control; type: functional; method in brief: as §4
Homo sapiens [21] = species on record: Homo sapiens; test: Inhibition of PMA-induced COX-2 mRNA expression in HAoSMC at 1 to 25 uM incubated for 1 hr prior to PMA challenge measured after overnight incubation by RT-PCR analysis relative to control; type: functional; method in brief: as §5
HUVEC [22] = test: Effect on TNF-alpha-induced COX-2 mRNA expression in HUVEC at 1 to 25 uM incubated for 1 hr prior to TNF-alpha challenge measured after overnight incubation by RT-PCR analysis relative to control; type: ADME, cell-based; settings: human; method in brief: as §5

Chain of Matrix metalloproteinase-9 (Homo sapiens) (P14780 whole entry): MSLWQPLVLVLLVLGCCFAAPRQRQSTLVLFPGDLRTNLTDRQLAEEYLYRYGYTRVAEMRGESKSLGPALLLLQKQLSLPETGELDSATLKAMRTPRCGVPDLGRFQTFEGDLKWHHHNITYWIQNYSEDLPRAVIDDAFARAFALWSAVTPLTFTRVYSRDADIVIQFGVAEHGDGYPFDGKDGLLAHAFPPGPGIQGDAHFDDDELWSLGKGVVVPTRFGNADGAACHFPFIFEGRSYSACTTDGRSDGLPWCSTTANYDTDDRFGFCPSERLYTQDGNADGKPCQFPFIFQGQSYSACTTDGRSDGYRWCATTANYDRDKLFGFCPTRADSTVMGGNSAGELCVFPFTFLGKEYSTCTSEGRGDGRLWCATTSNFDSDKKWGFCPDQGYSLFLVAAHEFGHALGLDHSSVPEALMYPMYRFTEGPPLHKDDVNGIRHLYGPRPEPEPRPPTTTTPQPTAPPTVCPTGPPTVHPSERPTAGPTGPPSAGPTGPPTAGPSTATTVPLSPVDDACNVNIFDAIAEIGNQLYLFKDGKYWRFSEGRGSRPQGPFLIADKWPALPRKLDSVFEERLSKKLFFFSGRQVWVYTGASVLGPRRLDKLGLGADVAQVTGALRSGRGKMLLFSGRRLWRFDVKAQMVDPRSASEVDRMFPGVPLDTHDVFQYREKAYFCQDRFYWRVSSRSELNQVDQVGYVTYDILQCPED

Structure (SMILES)	inhibition (INH) (HUVEC [1]) [%]	Activity (HUVEC [2])	Activity (HUVEC [4])	Activity (HUVEC [5])	other results
COc1ccc(-c2c(-c3ccc(OC)c(OC)c3)nc3ccccn3c2=O)cc1	10.3	Non-toxic	–	–	–
COc1ccc(-c2c(-c3ccccc3)nc3ccccn3c2=O)cc1OC	12	Non-toxic	–	–	–
O=c1c(O)c(-c2ccc(O)c(O)c2)oc2cc(O)cc(O)c12 [QUERCETIN]	–	–	Toxic	Toxic	Activity (HUVEC [3]): Toxic
COc1ccc(-c2nc3ccccn3c(=O)c2-c2ccccc2)cc1OC	37	Non-toxic	Non-toxic	Non-toxic	inhibition [6]: Active; inhibition (Homo sapiens [7]): Dose-dependent effect; inhibition [8]: inactive; inhibition [9]: inactive; inhibition (Homo sapiens [10]): Dose-dependent effect; inhibition (HUVEC [11]): Active; Activity (HUVEC [12]): Non-toxic; inhibition [13]: Active; inhibition (HUVEC [1]; Homo sapiens): Dose-dependent effect; Activity (HUVEC [14]): Non-toxic; Activity (HUVEC [15]): Non-toxic; inhibition (Homo sapiens [16]): Active; inhibition (Homo sapiens [17]): Active; Activity (HUVEC [18]): Non-toxic; Activity (HUVEC [19]): Non-toxic; inhibition (Homo sapiens [20]): Active; inhibition (Homo sapiens [21]): Active; Activity (HUVEC [22]): Non-toxic
COc1ccc(-c2nc3ccccn3c(=O)c2-c2ccccc2)cc1	8.9	Non-toxic	–	–	–
COc1ccc(-c2nc3ccccn3c(=O)c2-c2ccc(OC)cc2)cc1	9.6	Non-toxic	–	–	–
O=c1c(-c2ccccc2)c(-c2ccccc2)nc2ccccn12	8.5	Non-toxic	–	–	–
COc1ccc(-c2nc3ccccn3c(=O)c2-c2ccc(OC)c(OC)c2)cc1	15	Non-toxic	–	–	–
O=c1cc(-c2ccc(O)cc2)oc2cc(O)cc(O)c12 [APIGENIN]	–	–	Toxic	Toxic	Activity (HUVEC [3]): Toxic
COc1ccc(-c2c(-c3ccccc3)nc3ccccn3c2=O)cc1	12	Non-toxic	–	–	–
